MIC data for 33 molecules are collected here from ChEMBL document CHEMBL1138270, “Antimycobacterial activities of novel 1-(cyclopropyl/tert-butyl/4-fluorophenyl)-1,4-dihydro- 6-nitro-4-oxo-7-(substituted secondary amino)-1,8-naphthyridine-3-carboxylic acid” (J Med Chem, 2007).

The subject of this assay is Mycobacterium tuberculosis. The assay is described as follows: Antimycobacterial activity against multi-drug-resistant Mycobacterium tuberculosis by agar dilution method. In kind it is functional. The essentials:
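MIC was determined by agar dilution, in duplicate.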
(In agar dilution the substance is mixed into plates at graded concentrations.)

Molecules are shown by their SMILES. In brackets after ≈: the same amount, converted by molar mass.

For the molecule `CC1(C)COCN1c1nc2c(cc1[N+](=O)[O-])c(=O)c(C(=O)O)cn2C(C)(C)C`, the MIC (commonly the smallest concentration in the dilution series that meets the test's criterion for growth inhibition) is 0.1 µM (≈ 0.039 µg/mL).

As for `O=C(O)c1cn(-c2ccc(F)cc2)c2nc(N3CCN(C(c4ccccc4)c4ccc(Cl)cc4)CC3)c([N+](=O)[O-])cc2c1=O` (stereo not drawn), the MIC worked out at 0.31 µM (≈ 0.19 µg/mL).

`O=C(O)c1cn(-c2ccc(F)cc2)c2nc(N3CCC(O)(c4ccc(Cl)cc4)CC3)c([N+](=O)[O-])cc2c1=O` gave an MIC of 0.72 µM (≈ 0.388 µg/mL).

`CC(C)(C)n1cc(C(=O)O)c(=O)c2cc([N+](=O)[O-])c(N3CCC(N4CCCCC4)CC3)nc21` gave a minimal inhibitory concentration (MIC) of 1.7 µM (≈ 0.778 µg/mL).

For `O=C(O)c1cn(C2CC2)c2nc(N3CCC(n4c(=O)[nH]c5cc(Cl)ccc54)CC3)c([N+](=O)[O-])cc2c1=O`, the MIC came to 0.74 µM (≈ 0.388 µg/mL). Compared with the last molecule, the MIC is about 2.3-fold lower.

`CC(C)(C)n1cc(C(=O)O)c(=O)c2cc([N+](=O)[O-])c(N3CCC(n4c(=O)[nH]c5cc(Cl)ccc54)CC3)nc21` displayed an MIC of 2.88 µM (≈ 1.56 µg/mL).

The molecule `CCN(CC)C(=O)C1CCCN(c2nc3c(cc2[N+](=O)[O-])c(=O)c(C(=O)O)cn3-c2ccc(F)cc2)C1` (stereo not drawn) had an MIC of 1.52 µM (≈ 0.777 µg/mL). This MIC is about 1.9-fold lower than that of the molecule before.

For the molecule `CC(C)(C)n1cc(C(=O)O)c(=O)c2cc([N+](=O)[O-])c(N3CCN(Cc4ccc5c(c4)OCO5)CC3)nc21`, the MIC is 3.06 µM (≈ 1.56 µg/mL).

Regarding `CC(C)(C)n1cc(C(=O)O)c(=O)c2cc([N+](=O)[O-])c(N3CCC4(CC3)OCCO4)nc21`, the minimal inhibitory concentration (MIC) worked out at 0.44 µM (≈ 0.19 µg/mL).

`CC(C)(C)NC(=O)C1c2ccccc2CCN1c1nc2c(cc1[N+](=O)[O-])c(=O)c(C(=O)O)cn2C1CC1` (stereo not drawn) yielded an MIC of 6.19 µM (≈ 3.13 µg/mL).

Regarding `O=C(O)c1cn(-c2ccc(F)cc2)c2nc(N3CCSCC3)c([N+](=O)[O-])cc2c1=O`, 0.91 µM (≈ 0.392 µg/mL) was the least that counted as inhibitory (MIC).

With `CC(C)(C)n1cc(C(=O)O)c(=O)c2cc([N+](=O)[O-])c(N3CCSCC3)nc21`, the MIC was 0.48 µM (≈ 0.188 µg/mL).

`CN1CCN(c2nc3c(cc2[N+](=O)[O-])c(=O)c(C(=O)O)cn3-c2ccc(F)cc2)CC1c1ccccc1` (stereo not drawn): the MIC came out at 0.18 µM (≈ 0.0906 µg/mL).

Regarding `CN1CCN(c2nc3c(cc2[N+](=O)[O-])c(=O)c(C(=O)O)cn3C(C)(C)C)CC1c1ccccc1` (stereo not drawn), 0.84 µM (≈ 0.391 µg/mL) was the least that counted as inhibitory (MIC).

In turn, `O=C(O)c1cn(C2CC2)c2nc(N3CCN(C(=O)C4COc5ccccc5O4)CC3)c([N+](=O)[O-])cc2c1=O` (stereo not drawn) returned an MIC of 1.49 µM (≈ 0.777 µg/mL).

Molecule `CC1CN(c2nc3c(cc2[N+](=O)[O-])c(=O)c(C(=O)O)cn3C2CC2)CC(C)O1` (stereo not drawn) gave an MIC of 4.02 µM (≈ 1.56 µg/mL).

On to `O=C(O)c1cn(-c2ccc(F)cc2)c2nc(N3CCC(N4CCCCC4)CC3)c([N+](=O)[O-])cc2c1=O`, for which the MIC worked out at 1.57 µM (≈ 0.778 µg/mL).

The molecule `CC(C)(C)n1cc(C(=O)O)c(=O)c2cc([N+](=O)[O-])c(N3CCN(C(=O)C4COc5ccccc5O4)CC3)nc21` (stereo not drawn) registered an MIC of 2.9 µM (≈ 1.56 µg/mL).

Take `O=C(O)c1cn(C2CC2)c2nc(N3CCN(C(=O)c4ccco4)CC3)c([N+](=O)[O-])cc2c1=O`: 3.44 µM (≈ 1.56 µg/mL) was the least that counted as inhibitory (MIC).

`CC(C)(C)NC(=O)C1c2ccccc2CCN1c1nc2c(cc1[N+](=O)[O-])c(=O)c(C(=O)O)cn2C(C)(C)C` (stereo not drawn) showed an MIC of 1.49 µM (≈ 0.777 µg/mL).

`O=C(O)c1cn2c(n1)CN(c1nc3c(cc1[N+](=O)[O-])c(=O)c(C(=O)O)cn3C1CC1)CC2` registered an MIC of 1.77 µM (≈ 0.779 µg/mL).

Take `CC(C)(C)n1cc(C(=O)O)c(=O)c2cc([N+](=O)[O-])c(N3CCN(C(=O)c4ccco4)CC3)nc21`: the MIC came out at 3.32 µM (≈ 1.56 µg/mL).

For `O=C(O)c1cn(C2CC2)c2nc(N3CCN(Cc4ccc5c(c4)OCO5)CC3)c([N+](=O)[O-])cc2c1=O`, the MIC came out at 1.58 µM (≈ 0.78 µg/mL).

In turn, `CC(C)(C)n1cc(C(=O)O)c(=O)c2cc([N+](=O)[O-])c(N3CCn4cc(C(=O)O)nc4C3)nc21` returned an MIC of 0.42 µM (≈ 0.192 µg/mL).

Take `COc1ccc(CC2C3=C(CCCC3)CCN2c2nc3c(cc2[N+](=O)[O-])c(=O)c(C(=O)O)cn3C2CC2)cc1` (stereo not drawn): the MIC turned out to be 0.74 µM (≈ 0.393 µg/mL).

As for `CC1CN(c2nc3c(cc2[N+](=O)[O-])c(=O)c(C(=O)O)cn3-c2ccc(F)cc2)CC(C)O1` (stereo not drawn), the MIC is 0.43 µM (≈ 0.19 µg/mL).

For `O=C(O)c1cn2c(n1)CN(c1nc3c(cc1[N+](=O)[O-])c(=O)c(C(=O)O)cn3-c1ccc(F)cc1)CC2`, it took 0.38 µM (≈ 0.188 µg/mL) to inhibit growth (MIC). The MIC values of the last two molecules are within 1.5-fold of each other.

With `O=C(O)c1cn(-c2ccc(F)cc2)c2nc(N3CCN(C(=O)c4ccco4)CC3)c([N+](=O)[O-])cc2c1=O`, the MIC was 1.54 µM (≈ 0.781 µg/mL). This MIC is about 4.1-fold higher than that of the molecule before.

Molecule `O=C(O)c1cn(-c2ccc(F)cc2)c2nc(N3CCC(n4c(=O)[nH]c5cc(Cl)ccc54)CC3)c([N+](=O)[O-])cc2c1=O` returned an MIC of 0.62 µM (≈ 0.359 µg/mL). This MIC is about 2.5-fold lower than that of the molecule before.

On to `CC(C)(C)NC(=O)C1c2ccccc2CCN1c1nc2c(cc1[N+](=O)[O-])c(=O)c(C(=O)O)cn2-c1ccc(F)cc1` (stereo not drawn), for which the MIC was 1.39 µM (≈ 0.778 µg/mL). Against the preceding molecule, the MIC is about 2.2-fold higher.

Molecule `CC(C)(C)n1cc(C(=O)O)c(=O)c2cc([N+](=O)[O-])c(N3CCC(O)(c4ccc(Cl)cc4)CC3)nc21` returned an MIC of 1.56 µM (≈ 0.781 µg/mL).

Take `COc1c(N2CCNC(C)C2)c(F)cc2c(=O)c(C(=O)O)cn(C3CC3)c12` (stereo not drawn) [GATIFLOXACIN]: 8.34 µM (≈ 3.13 µg/mL) was the least that counted as inhibitory (MIC).

In the case of `NNC(=O)c1ccncc1` [ISONIAZID], the MIC was found to be 45.6 µM (≈ 6.25 µg/mL). Compared with the last molecule, the MIC is about 5.5-fold higher.
